Experimental findings from ChEMBL document CHEMBL4414632, “Design, Synthesis, and Biological Evaluation of Novel Indoles Targeting the Influenza PB2 Cap Binding Region” (J Med Chem, 2019) are described below.

Active and inactive are the calls of the source. No cut-off for these calls is given here.

Data set [1] has as its system Influenza A virus. The data set can be described thus: Antiviral activity against Influenza A virus (A/Puerto Rico/8/34(H1N1)) infected in human A549 cells assessed as reduction in virus neuraminidase level incubated for 24 hrs by fluorescence based assay. The class given is functional, organism-based. Conditions: A/Puerto Rico/8/1934(H1N1), A549, 24 h. An outline of the steps: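 A549 cells, 6,000/well, seeded onto compound (nine four-fold dilutions) in Ham's F12 with 2% FBS, 1% Hepes, gentamycin, 24 h at 37°C, 5% CO2; then infected with A/Puerto Rico/8/34 at MOI 1 for further 24 h.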

Data set [2] is described as follows: Therapeutic index, ratio of CC50 for human A549 cells to IC50 for Influenza A virus (A/Puerto Rico/8/34(H1N1)). Conditions: read-out: Ratio CC50/IC50. The class given is toxicity.
The nature of data set [3]: Therapeutic index, ratio of CC50 for dog MDCK cells to IC50 for Influenza A virus (A/Taiwan/1/1986(H1N1)). The class given is toxicity. Conditions: read-out: Ratio CC50/IC50.
Data set [4] is described as follows: Therapeutic index, ratio of CC50 for dog MDCK cells to IC50 for Influenza A virus A/[…]/3/1975 (H3N2). The class given is toxicity. Conditions: read-out: Ratio CC50/IC50.
Data set [5] concerns Influenza A virus. The data set can be described thus: Antiviral activity against Influenza A virus A/[…]/3/1975 (H3N2) infected in MDCK cells assessed as reduction in virus-induced cytopathic effect by measuring ATP level incubated for 24 hrs by ATPlite luminescence assay. The class given is functional, organism-based. For orientation: Cytopathic effects are the visible damage that an infection or toxin causes in cultured cells.

Data set [6] relates to Influenza A virus. The data set can be described thus: Antiviral activity against Influenza A virus (A/Taiwan/1/1986(H1N1)) infected in MDCK cells assessed as reduction in virus-induced cytopathic effect by measuring ATP level incubated for 24 hrs by ATPlite luminescence assay. Type of data set: functional, organism-based.
Data set [7] can be described thus: Displacement of gamma-[6-aminohexyl]-GTP-biotin from Influenza A virus A/Victoria/3/1975 (H3N2) N-terminal 6His-tagged PB2 (320 to 484 residues) expressed in Escherichia coli incubated for 1 hr by TR-FRET assay. For orientation: In TR-FRET formats the signal depends on donor and acceptor labels being close together.
Data set [8] is described as follows: Displacement of gamma-[6-aminohexyl]-GTP-biotin from Influenza B virus B/Brisbane/60/2008 C-terminal 6His-tagged PB2 (320 to 484 residues) expressed in Escherichia coli incubated for 1 hr by TR-FRET assay.
For data set [9], the system named is Influenza A virus. The data set can be described thus: In vivo antiviral activity against Influenza A virus (A/Puerto Rico/8/34(H1N1)) infected in BALB/c mouse assessed as survival rate at 30 mg/kg, po administered bid for 10 days after 48 hrs post infection and observed for 21 days relative to control. Type of data set: functional, A/Puerto Rico/8/1934(H1N1).

Data set [10] has as its target Glycogen synthase kinase-3 beta (Homo sapiens) (UniProt P49841). Briefly: Inhibition of GSK3beta (unknown origin) at 1 uM.
In data set [11] the test system is Influenza A virus. Briefly: In vivo antiviral activity against Influenza A virus (A/Puerto Rico/8/34(H1N1)) infected in BALB/c mouse assessed as survival rate at 10 mg/kg, po administered bid for 10 days after 48 hrs post infection and observed for 21 days relative to control. The class given is functional, A/Puerto Rico/8/1934(H1N1).

Glycogen synthase kinase-3 beta (Homo sapiens), sequence (P49841 whole entry, looked up): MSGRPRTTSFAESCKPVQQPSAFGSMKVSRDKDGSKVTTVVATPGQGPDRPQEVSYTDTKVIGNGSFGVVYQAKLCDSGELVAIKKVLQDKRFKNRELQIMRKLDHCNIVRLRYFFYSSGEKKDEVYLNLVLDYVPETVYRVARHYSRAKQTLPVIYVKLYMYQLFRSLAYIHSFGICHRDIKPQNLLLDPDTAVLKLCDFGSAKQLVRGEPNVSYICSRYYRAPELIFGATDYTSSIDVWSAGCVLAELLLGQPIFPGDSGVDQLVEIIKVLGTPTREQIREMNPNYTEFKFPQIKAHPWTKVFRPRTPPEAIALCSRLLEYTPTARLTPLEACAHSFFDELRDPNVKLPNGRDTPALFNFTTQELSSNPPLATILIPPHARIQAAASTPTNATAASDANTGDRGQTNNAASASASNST

On to `N#Cc1cc(F)c2[nH]cc(-c3ncc(F)c(N[C@H]4C5CCC(CC5)[C@@H]4C(=O)O)n3)c2c1`, for which the IC50 was found to be 43 nM in data set [1]; 19 nM in data set [5]; 11 nM in data set [6]; 80 nM in [7]; 13000 nM in data set [8]. In addition, the selectivity ratio was greater than 612 in data set [2], 97 in data set [3] and 59 in data set [4].

Regarding `O=C(O)[C@H]1C2CCC(CC2)[C@@H]1Nc1nc(-c2c[nH]c3c(F)cc(F)cc23)ncc1F`, the half-maximal inhibitory concentration (IC50) in data set [1] was 22 nM; in data set [7], 120 nM; in data set [8], greater than 50000 nM. Also, in data set [9], the Activity is listed as 75%. Moreover, the inhibition result in [10] was “inactive”.

In the case of `NC(=O)c1nc(F)cnc1O`, the values for the selectivity ratio in data set [3] and in data set [4] were greater than 6 and greater than 3, respectively. Besides, the figures for the IC50 in data set [5] and in data set [6] were 35700 nM and 16800 nM, respectively.

For the compound `O=C(O)[C@H]1C2CCC(CC2)[C@@H]1Nc1nc(-c2c[nH]c3c(F)cc(Cl)cc23)ncc1F`, the IC50 in data set [1] is 53 nM; in [5], 47 nM; in data set [6], 21 nM; in data set [7], 170 nM; in data set [8] it was greater than 50000 nM. The selectivity ratio in data set [2] is greater than 485; in data set [3] it was 83; in data set [4], 28.

Turning to `CCOC(=O)C1=C[C@@H](OC(CC)CC)[C@H](NC(C)=O)[C@@H](N)C1` [OSELTAMIVIR], the IC50 in data set [1] is 31 nM. For the same compound, the selectivity ratio in data set [2] is greater than 4130. For the same compound, the Activity in data set [11] worked out at 38%.

`Cc1cc(F)c2[nH]cc(-c3ncc(F)c(N[C@H]4C5CCC(CC5)[C@@H]4C(=O)O)n3)c2c1`: the IC50 amounted to 22 nM in data set [1]; 11 nM in [5]; 4 nM in data set [6]; 120 nM in [7]; 26000 nM in data set [8]. Also, the figures for the selectivity ratio in [2], in data set [3] and in data set [4] were 1490, 75 and 25, respectively.

Usually IC50 stands for the concentration that gives 50% inhibition.
